High-throughput results deposited in PubChem by several laboratories.
HTR2A ag: mouse Htr2a agonists via beta-arrestin recruitment, primary screen, cell-based, luminescence. 5-hydroxytryptamine receptor 2A (Mus musculus), P35363. CHO-K1 mHTR2A beta-arrestin complementation; percent of 30 µM serotonin response. activation, % at 7.6 µM. hit rate 0.66% among 360,000;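 active = activation above a run cutoff, the mean activation of all tested compounds plus 3 SD, cut at about 14% in these data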;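 also: 0% = plate median of compound wells and 100% = 30 µM serotonin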
Target sequence (P35363 whole entry, looked up): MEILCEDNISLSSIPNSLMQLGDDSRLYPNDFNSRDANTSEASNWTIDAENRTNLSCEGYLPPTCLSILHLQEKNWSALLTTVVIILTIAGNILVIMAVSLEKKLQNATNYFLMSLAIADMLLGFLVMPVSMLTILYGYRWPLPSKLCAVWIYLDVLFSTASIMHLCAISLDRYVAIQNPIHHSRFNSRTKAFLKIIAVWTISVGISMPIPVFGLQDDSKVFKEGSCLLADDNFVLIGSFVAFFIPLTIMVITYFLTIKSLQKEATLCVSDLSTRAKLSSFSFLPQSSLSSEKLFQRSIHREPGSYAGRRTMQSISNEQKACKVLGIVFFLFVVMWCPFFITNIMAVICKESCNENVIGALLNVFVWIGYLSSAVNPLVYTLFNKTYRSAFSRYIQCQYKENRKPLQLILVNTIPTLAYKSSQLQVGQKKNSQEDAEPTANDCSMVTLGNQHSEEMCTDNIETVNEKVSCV
IMP-1 inh: IMP-1 metallo-beta-lactamase inhibitors, primary screen, biochemical, epi-absorbance readout, Pseudomonas aeruginosa enzyme | hit rate 0.45% among 290,000 | purified IMP-1, nitrocefin hydrolysis, epi-absorbance fluorescence | metallo-beta-lactamase IMP-1 (Pseudomonas aeruginosa) | AID 1556, 2009 | inhibition, % at 5.6 µM;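 active = inhibition above the mean plus 3 SD of all compounds in the same screening run, cut at about 4.5% in these data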;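 also: 0% = IMP-1 with DMSO and 100% = DMSO wells lacking enzyme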
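System: purified recombinant IMP-1 beta-lactamase. Medium: Zinc- and detergent-supplemented HEPES buffer, pH 7.1. Compound: one 5.6 µM dose […]. Schedule: 15 min preincubation plus 25 min reaction at 25 °C. Technique: Epi-absorbance fluorescence, 480 nm excitation, 530 nm emission.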
dFosB act-1: activators of delta FosB homodimer, primary screen, biochemical, fluorescence polarization, TAMRA-CDK5 oligo, single point; purified delta FosB; percent of positive-control signal above neutral wells; hit rate 0.99% among 340,000; activation, % at 25 µM; Protein FosB (Mus musculus), P13346;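 active = mean activation above about 17%, with every replicate also reaching it, limit read from the data, passing the limit was not always enough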
VIM-2 inh: VIM-2 metallo-beta-lactamase inhibitors, primary screen, biochemical, epi-absorbance readout, Pseudomonas aeruginosa enzyme; hit rate 0.89% among 290,000; inhibition, % at 5.6 µM; purified VIM-2, nitrocefin hydrolysis, epi-absorbance fluorescence; AID 1527, 2009;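 active = inhibition above the mean of all tested compounds plus 3 SD, cutoff set per screening run, cut at about 7.5% in these data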;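 also: red hydrolysis product quenches plate fluorescence so inhibitors raise well fluorescence; 0% = enzyme with DMSO and 100% = DMSO without enzyme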
dFosB act-2: activators of mouse delta FosB DNA binding, confirmation, biochemical, fluorescence polarization, TAMRA-CDK5 oligo, cherry-picked samples. 2,400 tested, under 10 active. shares compounds with dFosB act-1. activation, % at 24.9 µM. purified delta FosB; normalised: neutral wells 0, positive control 100;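 active = highest replicate activation at or above 34% and every replicate reaching that threshold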;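 also: higher polarization means more probe DNA bound by delta FosB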
* marks the source's active call; other numbers are inactive results. Only some compounds are listed: those with a hit (about 2.5% of all), similar ones and a draw of the others.

Results for Cc1ccc2nc(N/N=C/c3ccccc3C#N)nc(-c3ccccc3)c2c1 ?
HTR2A ag: -2.6; IMP-1 inh: -1.3; dFosB act-1: -24.2; VIM-2 inh: -0.5

Results for CCOc1ccccc1N(CC(=O)Nc1ccc(S(=O)(=O)N2CCOCC2)cc1)S(=O)(=O)c1ccccc1 ?
HTR2A ag: -5.5; IMP-1 inh: -1.6; dFosB act-1: 52.9*; VIM-2 inh: -3.3; dFosB act-2: 0.3

Results for Brc1cc2c(cc1C1OCCCO1)OCO2 ?
HTR2A ag: -0.3; dFosB act-1: 5.1

What do the screens show for `COc1ccc(S(=O)(=O)N2CCC(C(=O)N[C@H](C(=O)NCc3ccccc3)C(C)C)CC2)cc1`?
HTR2A ag: 3.1

How did Cn1c(=O)oc2cc(S(=O)(=O)N3CCCC(C(=O)NCc4ccc5c(c4)OCO5)C3)ccc21 (stereo not drawn) do in these assays?
HTR2A ag: 5.3; IMP-1 inh: -4.4; dFosB act-1: 46.3*; VIM-2 inh: 2.0; dFosB act-2: 2.3

How did CC(C)C[C@H]1CNC(=S)N1C[C@H]1CCCN1C[C@H](Cc1ccc(O)cc1)N1C[C@H](Cc2ccccc2)N(CCc2ccccc2)C1=S do in these assays?
HTR2A ag: -2.0

Results for CCNc1nc(-c2ccc(OC(F)F)cc2)c(C)s1 ?
HTR2A ag: -2.7; IMP-1 inh: -0.3; dFosB act-1: -6.1; VIM-2 inh: -0.8

How did COc1ccc(CNC(=O)C2Cc3c(-c4ccc5c(c4)OCO5)ccnc3O2)cc1OC (stereo not drawn) do in these assays?
HTR2A ag: 3.9

Results for CCOC(=O)CSc1nc(C)cc(C)n1 ?
HTR2A ag: 0.4; IMP-1 inh: -3.5; dFosB act-1: 16.3*; VIM-2 inh: -2.7; dFosB act-2: -0.5

Results for CCOC(=O)[C@]12CCCC=C1N(Cc1ccc3c(c1)OCO3)C(=O)[C@H](CC(=O)NCc1ccc(C)o1)C2 ?
HTR2A ag: 3.5

What do the screens show for `O=C(Cn1cnc2ccccc2c1=O)Nc1nnc(SCc2ccc(Cl)cc2)s1`?
HTR2A ag: -3.0; IMP-1 inh: 0.2; dFosB act-1: 24.6*; VIM-2 inh: 0.0; dFosB act-2: -4.9

How did CCCCn1c2ccc(F)cc2c2nnc(SCCN3CCOCC3)nc21 do in these assays?
HTR2A ag: 0.9; IMP-1 inh: 0.5; dFosB act-1: -13.0; VIM-2 inh: 3.1

What do the screens show for `O=C(CSc1nnc(NC(=O)c2ccco2)s1)Nc1ccc(F)cc1F`?
HTR2A ag: -1.2; IMP-1 inh: -1.9; dFosB act-1: 20.0*; VIM-2 inh: -0.2; dFosB act-2: 0.6

What do the screens show for `COc1ccc(-n2c(=S)[nH]c3cc(C(=O)Nc4cc(C(N)=O)ccc4OC)ccc3c2=O)c(OC)c1`?
HTR2A ag: 5.2; IMP-1 inh: -3.1; dFosB act-1: 31.5*; VIM-2 inh: -1.7; dFosB act-2: 2.5

What do the screens show for `CCc1nnc2c(N(C)S(=O)(=O)c3ccc(C)cc3)nc3ccccc3n12`?
HTR2A ag: -2.0; IMP-1 inh: -3.0; dFosB act-1: -10.2; VIM-2 inh: 0.2

How did C/C(=N/NC(=O)CSCc1ccc(Cl)cc1)c1cccc(NC(=O)c2ccccc2)c1 do in these assays?
HTR2A ag: -2.3; IMP-1 inh: 0.5; dFosB act-1: 38.5*; VIM-2 inh: -1.3; dFosB act-2: 2.1

What do the screens show for `Clc1nnc(N/N=C/c2ccccc2)c2ccccc12`?
HTR2A ag: 2.2; IMP-1 inh: 1.6; dFosB act-1: -12.1; VIM-2 inh: 0.0

How did Cc1nnc2ccc(-c3cccc(NC(=O)Cc4cccs4)c3)nn12 do in these assays?
HTR2A ag: 8.0; IMP-1 inh: 0.4; dFosB act-1: -32.4; VIM-2 inh: 2.5

How did CC(=O)c1ccc(NC(=O)CSc2nnc(NC(=O)c3ccco3)s2)cc1 do in these assays?
HTR2A ag: 10.3; IMP-1 inh: -3.4; dFosB act-1: 28.2*; VIM-2 inh: 0.2; dFosB act-2: 0.5
